Results reported in ChEMBL document CHEMBL1140876, “Synthesis and antibacterial property of quinolines with potent DNA gyrase activity” (2009).
Values after ≈ are worked out from the molar mass of the structure shown. Active and inactive are the calls of the source. The rule behind the calls is not given here.

Legend:
Salmonella typhimurium [1] = test: Antimicrobial activity against Salmonella Typhimurium at 20 ug after 24 hrs by disk diffusion method; type: functional, Salmonella enterica subsp. enterica serovar Typhimurium; details: Salmonella enterica, read-out: IZ
Outline: (§1)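 Inoculum made in 0.85% saline against McFarland standard, swabbed evenly onto nutrient agar; sterile filter-paper discs set equidistant and loaded with equal volumes of drug at varying amounts; zone of inhibition measured after 24 h at 37 °C; ciprofloxacin reference.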

Bacillus subtilis [2] = test: Antimicrobial activity against Bacillus subtilis at 5 ug after 24 hrs by disk diffusion method; type: functional; details: read-out: IZ; outline: as §1
Salmonella typhi = test: Antimicrobial activity against Salmonella typhi by broth microdilution assay; type: functional, Salmonella enterica subsp. enterica serovar Typhi; details: Salmonella enterica
Outline: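 Broth microdilution in 96-well plates following the NCCLS 1997 protocol. Final inoculum was 10^5 cfu/mL, with a control organism run alongside. Plates were incubated at 35.7 °C in air for 18–20 h. MIC is the lowest concentration with no visible growth.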

Escherichia coli [3] = test: Antimicrobial activity against Escherichia coli at 10 ug after 24 hrs by disk diffusion method; type: functional; details: read-out: IZ; outline: as §1
Bacillus subtilis [4] = test: Antimicrobial activity against Bacillus subtilis at 20 ug after 24 hrs by disk diffusion method; type: functional; details: read-out: IZ; outline: as §1
Staphylococcus aureus [5] = test: Antimicrobial activity against Staphylococcus aureus at 10 ug after 24 hrs by disk diffusion method; type: functional; details: read-out: IZ; outline: as §1
[6] = Inhibition of DNA gyrase assessed as conversion of relaxed pBR322 to supercoiled form
Outline: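 Supercoiling in 15 µL reactions: gyrase assay buffer, 150 ng relaxed pBR322, 2–3 µL purified DNA gyrase, 3 h at 37 °C (E. coli); stopped with 50% glycerol/0.25% bromophenol blue; 1% agarose in 1× TBE pH 8.3, 90 V 3 h; ethidium bromide stain; supercoiled band brightness by densitometry. Ciprofloxacin comparator.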

Pseudomonas aeruginosa [7] = test: Antimicrobial activity against Pseudomonas aeruginosa by broth microdilution assay; type: functional
Outline: (§2)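 Broth microdilution per NCCLS 1997 in 96-well plate; final inoculum 10^5 cfu/mL; incubated 35.7 °C in air 18–20 h; MIC read as lowest concentration with no visible growth.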

Pseudomonas aeruginosa [8] = test: Antimicrobial activity against Pseudomonas aeruginosa at 10 ug after 24 hrs by disk diffusion method; type: functional; details: read-out: IZ; outline: as §1
Klebsiella pneumoniae [9] = test: Antimicrobial activity against Klebsiella pneumoniae at 10 ug after 24 hrs by disk diffusion method; type: functional; details: read-out: IZ; outline: as §1
Salmonella typhimurium [10] = test: Antimicrobial activity against Salmonella Typhimurium at 25 ug after 24 hrs by disk diffusion method; type: functional, Salmonella enterica subsp. enterica serovar Typhimurium; details: Salmonella enterica, read-out: IZ; outline: as §1
Escherichia coli [11] = test: Antimicrobial activity against Escherichia coli at 5 ug after 24 hrs by disk diffusion method; type: functional; details: read-out: IZ; outline: as §1
Klebsiella pneumoniae [12] = test: Antimicrobial activity against Klebsiella pneumoniae at 15 ug after 24 hrs by disk diffusion method; type: functional; details: read-out: IZ; outline: as §1
Staphylococcus aureus [13] = test: Antimicrobial activity against Staphylococcus aureus by broth microdilution assay; type: functional; outline: as §2
Pseudomonas aeruginosa [14] = test: Antimicrobial activity against Pseudomonas aeruginosa at 5 ug after 24 hrs by disk diffusion method; type: functional; details: read-out: IZ; outline: as §1
Escherichia coli [15] = test: Antimicrobial activity against Escherichia coli at 15 ug after 24 hrs by disk diffusion method; type: functional; details: read-out: IZ; outline: as §1
Salmonella typhimurium [16] = test: Antimicrobial activity against Salmonella Typhimurium at 5 ug after 24 hrs by disk diffusion method; type: functional, Salmonella enterica subsp. enterica serovar Typhimurium; details: Salmonella enterica, read-out: IZ; outline: as §1
Staphylococcus aureus [17] = test: Antimicrobial activity against Staphylococcus aureus at 25 ug after 24 hrs by disk diffusion method; type: functional; details: read-out: IZ; outline: as §1
Bacillus subtilis [18] = test: Antimicrobial activity against Bacillus subtilis at 25 ug after 24 hrs by disk diffusion method; type: functional; details: read-out: IZ; outline: as §1
Pseudomonas aeruginosa [19] = test: Antimicrobial activity against Pseudomonas aeruginosa at 20 ug after 24 hrs by disk diffusion method; type: functional; details: read-out: IZ; outline: as §1
Klebsiella pneumoniae [20] = test: Antimicrobial activity against Klebsiella pneumoniae by broth microdilution assay; type: functional; outline: as §2
Escherichia coli [21] = test: Antimicrobial activity against Escherichia coli at 25 ug after 24 hrs by disk diffusion method; type: functional; details: read-out: IZ; outline: as §1
Staphylococcus aureus [22] = test: Antimicrobial activity against Staphylococcus aureus at 20 ug after 24 hrs by disk diffusion method; type: functional; details: read-out: IZ; outline: as §1
Salmonella typhimurium [23] = test: Antimicrobial activity against Salmonella Typhimurium at 15 ug after 24 hrs by disk diffusion method; type: functional, Salmonella enterica subsp. enterica serovar Typhimurium; details: Salmonella enterica, read-out: IZ; outline: as §1
Klebsiella pneumoniae [24] = test: Antimicrobial activity against Klebsiella pneumoniae at 20 ug after 24 hrs by disk diffusion method; type: functional; details: read-out: IZ; outline: as §1
Klebsiella pneumoniae [25] = test: Antimicrobial activity against Klebsiella pneumoniae at 25 ug after 24 hrs by disk diffusion method; type: functional; details: read-out: IZ; outline: as §1
Bacillus subtilis [26] = test: Antimicrobial activity against Bacillus subtilis at 10 ug after 24 hrs by disk diffusion method; type: functional; details: read-out: IZ; outline: as §1
Pseudomonas aeruginosa [27] = test: Antimicrobial activity against Pseudomonas aeruginosa at 25 ug after 24 hrs by disk diffusion method; type: functional; details: read-out: IZ; outline: as §1
Bacillus subtilis [28] = test: Antimicrobial activity against Bacillus subtilis by broth microdilution assay; type: functional; outline: as §2
[29] = Inhibition of DNA gyrase assessed as pBR322 DNA relaxation at 1 uM
Outline: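 Relaxation without ATP: gyrase (60 nM) with supercoiled pBR322 DNA (6 nM) and drug at […] for 1 h at 37 °C; relaxation judged by gel. Ciprofloxacin, novobiocin and nalidixic acid comparators.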

Staphylococcus aureus [30] = test: Antimicrobial activity against Staphylococcus aureus at 15 ug after 24 hrs by disk diffusion method; type: functional; details: read-out: IZ; outline: as §1
Salmonella typhimurium [31] = test: Antimicrobial activity against Salmonella Typhimurium at 10 ug after 24 hrs by disk diffusion method; type: functional, Salmonella enterica subsp. enterica serovar Typhimurium; details: Salmonella enterica, read-out: IZ; outline: as §1
Klebsiella pneumoniae [32] = test: Antimicrobial activity against Klebsiella pneumoniae at 5 ug after 24 hrs by disk diffusion method; type: functional; details: read-out: IZ; outline: as §1
Escherichia coli [33] = test: Antimicrobial activity against Escherichia coli by broth microdilution assay; type: functional; outline: as §2
Pseudomonas aeruginosa [34] = test: Antimicrobial activity against Pseudomonas aeruginosa at 15 ug after 24 hrs by disk diffusion method; type: functional; details: read-out: IZ; outline: as §1
Escherichia coli [35] = test: Antimicrobial activity against Escherichia coli at 20 ug after 24 hrs by disk diffusion method; type: functional; details: read-out: IZ; outline: as §1
Bacillus subtilis [36] = test: Antimicrobial activity against Bacillus subtilis at 15 ug after 24 hrs by disk diffusion method; type: functional; details: read-out: IZ; outline: as §1
Staphylococcus aureus [37] = test: Antimicrobial activity against Staphylococcus aureus at 5 ug after 24 hrs by disk diffusion method; type: functional; details: read-out: IZ; outline: as §1

c1ccc(C2c3cc(Cc4ccc5c(c4)C(c4ccccc4)C4Cn6cccc6C4N5)ccc3NC3c4cccn4CC32)cc1 (stereo not given)
zone of inhibition at 20 µg/disc (Salmonella typhimurium [1]): 22 mm
zone of inhibition at 5 µg/disc (Bacillus subtilis [2]): 7 mm
MIC50 (Salmonella typhi): 2.51 µg/mL (≈ 4.29 µM)
MIC90 (Salmonella typhi): 5 µg/mL (≈ 8.55 µM)
zone of inhibition at 10 µg/disc (Escherichia coli [3]): 14 mm
zone of inhibition at 20 µg/disc (Bacillus subtilis [4]): 12 mm
zone of inhibition at 10 µg/disc (Staphylococcus aureus [5]): 13 mm
Activity [6]: Active
MIC50 (Pseudomonas aeruginosa [7]): 1 µg/mL (≈ 1.71 µM)
MIC90 (Pseudomonas aeruginosa [7]): 8 µg/mL (≈ 13.7 µM)
zone of inhibition at 10 µg/disc (Pseudomonas aeruginosa [8]): 24 mm
zone of inhibition at 10 µg/disc (Klebsiella pneumoniae [9]): 16 mm
zone of inhibition at 25 µg/disc (Salmonella typhimurium [10]): 24 mm
zone of inhibition at 5 µg/disc (Escherichia coli [11]): 11 mm
zone of inhibition at 15 µg/disc (Klebsiella pneumoniae [12]): 19 mm
MIC50 (Staphylococcus aureus [13]): 128 µg/mL (≈ 219 µM)
MIC90 (Staphylococcus aureus [13]): 128 µg/mL (≈ 219 µM)
zone of inhibition at 5 µg/disc (Pseudomonas aeruginosa [14]): 20 mm
zone of inhibition at 15 µg/disc (Escherichia coli [15]): 16 mm
zone of inhibition at 5 µg/disc (Salmonella typhimurium [16]): 10 mm
zone of inhibition at 25 µg/disc (Staphylococcus aureus [17]): 21 mm
zone of inhibition at 25 µg/disc (Bacillus subtilis [18]): 13 mm
zone of inhibition at 20 µg/disc (Pseudomonas aeruginosa [19]): 28 mm
MIC50 (Klebsiella pneumoniae [20]): 0.125 µg/mL (≈ 0.214 µM)
MIC90 (Klebsiella pneumoniae [20]): 2 µg/mL (≈ 3.42 µM)
zone of inhibition at 25 µg/disc (Escherichia coli [21]): 22 mm
zone of inhibition at 20 µg/disc (Staphylococcus aureus [22]): 17 mm
zone of inhibition at 15 µg/disc (Salmonella typhimurium [23]): 18 mm
zone of inhibition at 20 µg/disc (Klebsiella pneumoniae [24]): 24 mm
zone of inhibition at 25 µg/disc (Klebsiella pneumoniae [25]): 26 mm
zone of inhibition at 10 µg/disc (Bacillus subtilis [26]): 9 mm
zone of inhibition at 25 µg/disc (Pseudomonas aeruginosa [27]): 30 mm
MIC50 (Bacillus subtilis [28]): 0.25 µg/mL (≈ 0.428 µM)
MIC90 (Bacillus subtilis [28]): 5 µg/mL (≈ 8.55 µM)
Activity [29]: Active
zone of inhibition at 15 µg/disc (Staphylococcus aureus [30]): 15 mm
zone of inhibition at 10 µg/disc (Salmonella typhimurium [31]): 16 mm
zone of inhibition at 5 µg/disc (Klebsiella pneumoniae [32]): 12 mm
MIC50 (Escherichia coli [33]): 2 µg/mL (≈ 3.42 µM)
MIC90 (Escherichia coli [33]): 8 µg/mL (≈ 13.7 µM)
zone of inhibition at 15 µg/disc (Pseudomonas aeruginosa [34]): 26 mm
zone of inhibition at 20 µg/disc (Escherichia coli [35]): 21 mm
zone of inhibition at 15 µg/disc (Bacillus subtilis [36]): 10 mm
zone of inhibition at 5 µg/disc (Staphylococcus aureus [37]): 9 mm

O=C(O)c1cn(C2CC2)c2cc(N3CCNCC3)c(F)cc2c1=O [CIPROFLOXACIN]
zone of inhibition at 20 µg/disc (Salmonella typhimurium [1]): 22 mm
zone of inhibition at 5 µg/disc (Bacillus subtilis [2]): 6 mm
MIC50 (Salmonella typhi): 0.04 µg/mL (≈ 0.121 µM)
MIC90 (Salmonella typhi): 0.15 µg/mL (≈ 0.453 µM)
zone of inhibition at 10 µg/disc (Escherichia coli [3]): 16 mm
zone of inhibition at 20 µg/disc (Bacillus subtilis [4]): 10 mm
zone of inhibition at 10 µg/disc (Staphylococcus aureus [5]): 24 mm
Activity [6]: Active
MIC50 (Pseudomonas aeruginosa [7]): 0.125 µg/mL (≈ 0.377 µM)
MIC90 (Pseudomonas aeruginosa [7]): 1 µg/mL (≈ 3.02 µM)
zone of inhibition at 10 µg/disc (Pseudomonas aeruginosa [8]): 14 mm
zone of inhibition at 10 µg/disc (Klebsiella pneumoniae [9]): 26 mm
zone of inhibition at 25 µg/disc (Salmonella typhimurium [10]): 24 mm
zone of inhibition at 15 µg/disc (Klebsiella pneumoniae [12]): 30 mm
MIC50 (Staphylococcus aureus [13]): 0.5 µg/mL (≈ 1.51 µM)
MIC90 (Staphylococcus aureus [13]): 1 µg/mL (≈ 3.02 µM)
zone of inhibition at 5 µg/disc (Pseudomonas aeruginosa [14]): 12 mm
zone of inhibition at 15 µg/disc (Escherichia coli [15]): 18 mm
zone of inhibition at 5 µg/disc (Salmonella typhimurium [16]): 14 mm
zone of inhibition at 25 µg/disc (Staphylococcus aureus [17]): 36 mm
zone of inhibition at 25 µg/disc (Bacillus subtilis [18]): 12 mm
zone of inhibition at 20 µg/disc (Pseudomonas aeruginosa [19]): 20 mm
MIC50 (Klebsiella pneumoniae [20]): 0.03 µg/mL (≈ 0.0905 µM)
MIC90 (Klebsiella pneumoniae [20]): 0.5 µg/mL (≈ 1.51 µM)
zone of inhibition at 20 µg/disc (Staphylococcus aureus [22]): 30 mm
zone of inhibition at 15 µg/disc (Salmonella typhimurium [23]): 18 mm
zone of inhibition at 20 µg/disc (Klebsiella pneumoniae [24]): 34 mm
zone of inhibition at 25 µg/disc (Klebsiella pneumoniae [25]): 36 mm
zone of inhibition at 10 µg/disc (Bacillus subtilis [26]): 7 mm
zone of inhibition at 25 µg/disc (Pseudomonas aeruginosa [27]): 23 mm
MIC50 (Bacillus subtilis [28]): 0.04 µg/mL (≈ 0.121 µM)
MIC90 (Bacillus subtilis [28]): 0.15 µg/mL (≈ 0.453 µM)
Activity [29]: Active
zone of inhibition at 15 µg/disc (Staphylococcus aureus [30]): 26 mm
zone of inhibition at 10 µg/disc (Salmonella typhimurium [31]): 16 mm
zone of inhibition at 5 µg/disc (Klebsiella pneumoniae [32]): 24 mm
MIC50 (Escherichia coli [33]): 0.015 µg/mL (≈ 0.0453 µM)
MIC90 (Escherichia coli [33]): 0.03 µg/mL (≈ 0.0905 µM)
zone of inhibition at 15 µg/disc (Pseudomonas aeruginosa [34]): 16 mm
zone of inhibition at 15 µg/disc (Bacillus subtilis [36]): 9 mm
zone of inhibition at 5 µg/disc (Staphylococcus aureus [37]): 22 mm
